Reference: ChEMBL document CHEMBL1131249, “Antimalarial cyclic peroxy ketals” (J Med Chem, 1998)
pIC50: −log10 of the molar value.

System: Plasmodium falciparum
Assay: In vitro antimalarial activity against Plasmodium falciparum.
Format: functional, organism-based
Outline: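 Method follows earlier published work. Each compound tested in quadruplicate. IC50 derived from fitted concentration–response curves. Artemisinin run as a concurrent control, with n = 20 for the control.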

Row | SMILES | pIC50
1 | COC1(c2ccc(S(C)(=O)=O)cc2)C=CC2(CCCCCC2)OO1 (configuration not stated) | 7.51
2 | COc1ccc(C2(OC)C=CC3(CCC3)OO2)cc1 (configuration not stated) | 6.80
3 | COC1(c2ccc(S(C)(=O)=O)cc2)C=CC2(CCCCC2)OO1 (configuration not stated) | 7.25
4 | COC1(c2ccc(OC(F)(F)F)cc2)C=CC2(CCCCCC2)OO1 (configuration not stated) | 7.21
5 | COC1(c2ccccc2)C=CC2(CCCCCC2)OO1 (configuration not stated) | 6.66
6 | COC1(c2ccc(F)cc2)C=CC2(CCCCCC2)OO1 (configuration not stated) | 7.07
7 | CCc1ccc(C2(OC)C=CC3(CCCCCC3)OO2)cc1 (configuration not stated) | 6.74
8 | COC1(c2ccccc2)C=CC2(CCCC2)OO1 (configuration not stated) | 6.72
9 | COC1(c2ccc([N+](=O)[O-])cc2)C=CC2(CCCCC2)OO1 (configuration not stated) | 7.34
10 | COc1ccc(C2(OC)C=CC3(CCCCCC3)OO2)cc1 (configuration not stated) | 6.68
11 | COC1(c2ccc(SC)cc2)C=CC2(CCCCC2)OO1 (configuration not stated) | 6.80
12 | COC1(c2ccccc2)C=CC2(CCCCC2)OO1 (configuration not stated) | 6.55
13 | CC(C)OC1(c2ccc(Cl)cc2)C=CC2(CCCCCC2)OO1 (configuration not stated) | 5.96
14 | COC1(c2ccc(Cl)cc2)C=CC2(CCCCC2)OO1 (configuration not stated) | 7.00
15 | CC1(C)C=CC(O)(c2ccccc2)OO1 (configuration not stated) | < 5.60
16 | COC1(c2ccc(Cl)cc2)C=CC2(CCCCCC2)OO1 (configuration not stated) | 7.24
17 | COC1(c2ccc(SC)cc2)C=CC2(CCCCCC2)OO1 (configuration not stated) | 7.11
18 | COC1(c2ccc(F)cc2)C=CC2(CCCCC2)OO1 (configuration not stated) | 6.70
19 | COc1ccc(C2(OC)C=CC3(CCCCC3)OO2)cc1 (configuration not stated) | 6.74
20 | COc1cc(C2(OC)C=CC3(CCCCCC3)OO2)cc(OC)c1OC (configuration not stated) | 6.92
21 | COC1(c2ccccc2)C=CC(C)(C)OO1 (configuration not stated) | 5.96
22 | C[C@@H]1CC[C@H]2[C@@H](C)C(=O)O[C@@H]3O[C@@]4(C)CC[C@@H]1[C@]32OO4 [ARTEMISININ] | 8.08
